Experimental data: ChEMBL document CHEMBL1147780, “Peptide inhibitors of Dengue virus NS3 protease. Part 1: Warhead” (Bioorg Med Chem Lett, 2006)
Where a SMILES comes first, the peptide text is derived from it. [ ]: non-standard residue; d: D form. The star is where a group is joined. Nle = CCCC[C@H](N)C(=O)O; Bz = O=C(c1ccccc1)*; CF3 = FC(F)(F)*

Target: Genome polyprotein (dengue virus type 2, UniProt P29990)
Experiment: Inhibitory activity against CF40.NS3pro from Dengue virus type 2
Summary of the method: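 Enzyme: truncated dengue 2 NS3 protease fused through a flexible linker to a […] NS2B region. Inhibitors tested in 96-well format in 50 mM Tris, pH 8.5, with 1 mM CHAPS. Values reported as Ki.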

Genome polyprotein, sequence (P29990 1346-1475 limits assumed): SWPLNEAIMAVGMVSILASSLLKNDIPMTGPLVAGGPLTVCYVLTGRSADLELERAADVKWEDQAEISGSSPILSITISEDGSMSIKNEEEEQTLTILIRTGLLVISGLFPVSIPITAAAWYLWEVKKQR
Genome polyprotein, sequence (P29990 1476-2093 limits assumed): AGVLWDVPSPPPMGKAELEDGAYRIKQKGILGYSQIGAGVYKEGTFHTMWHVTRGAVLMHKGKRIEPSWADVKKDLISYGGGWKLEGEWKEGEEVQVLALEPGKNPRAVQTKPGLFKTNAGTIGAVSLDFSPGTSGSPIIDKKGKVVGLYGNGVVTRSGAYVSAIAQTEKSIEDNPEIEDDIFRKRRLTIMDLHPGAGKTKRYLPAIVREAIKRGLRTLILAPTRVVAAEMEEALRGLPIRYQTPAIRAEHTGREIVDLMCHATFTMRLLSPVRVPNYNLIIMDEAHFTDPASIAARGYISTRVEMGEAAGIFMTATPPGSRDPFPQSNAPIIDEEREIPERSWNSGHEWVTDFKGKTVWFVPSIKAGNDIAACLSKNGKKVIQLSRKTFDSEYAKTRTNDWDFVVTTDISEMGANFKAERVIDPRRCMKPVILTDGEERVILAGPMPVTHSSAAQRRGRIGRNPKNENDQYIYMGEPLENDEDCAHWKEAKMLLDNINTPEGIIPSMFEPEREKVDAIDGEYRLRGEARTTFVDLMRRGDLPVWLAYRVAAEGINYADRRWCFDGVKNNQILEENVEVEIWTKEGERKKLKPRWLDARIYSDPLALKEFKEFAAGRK

Compound | Ki [µM]
CCCC[C@H](NC(=O)c1ccccc1)C(=O)N[C@@H](CCCCN)C(=O)N[C@@H](CCCN=C(N)N)C(=O)N[C@@H](CCCN=C(N)N)B(O)O | 0.043
CCCC[C@H](NC(=O)c1ccccc1)C(=O)N[C@@H](CCCCN)C(=O)N[C@@H](CCCNC(=N)N)C(=O)N[C@@H](CCCNC(=N)N)C(=O)c1nc2ccccc2o1 | 82.9
CCCC[C@H](NC(=O)c1ccccc1)C(=O)N[C@@H](CCCCN)C(=O)N[C@@H](CCCNC(=N)N)C(=O)N[C@@H](CCCNC(=N)N)C(=O)c1nccs1 | 42.8
CCCC[C@H](NC(=O)c1ccccc1)C(=O)N[C@@H](CCCCN)C(=O)N[C@@H](CCCN=C(N)N)C(=O)N[C@@H](CCCN=C(N)N)C(=O)NS(=O)(=O)C(F)(F)F | > 500
CCCC[C@H](NC(=O)c1ccccc1)C(=O)N[C@@H](CCCCN)C(=O)N[C@@H](CCCN=C(N)N)C(=O)N[C@@H](CCCN=C(N)N)C(O)C(=O)NCc1ccccc1 (stereo partly specified) | 178
CCCC[C@H](NC(=O)c1ccccc1)C(=O)N[C@@H](CCCCN)C(=O)N[C@@H](CCCN=C(N)N)C(=O)N[C@@H](CCCN=C(N)N)C(=O)C(F)(F)F (Bz-[Nle]KRR-CF3) | 0.85
CCCC[C@H](NC(=O)c1ccccc1)C(=O)N[C@@H](CCCCN)C(=O)N[C@@H](CCCN=C(N)N)C(=O)N[C@@H](CCCN=C(N)N)C(N)=O (Bz-[Nle]KRR-NH2) | 128
CCCC[C@H](NC(=O)c1ccccc1)C(=O)N[C@@H](CCCCN)C(=O)N[C@@H](CCCN=C(N)N)C(=O)N[C@@H](CCCN=C(N)N)C(=O)O (Bz-[Nle]KRR-OH) | > 500
CCCC[C@H](NC(=O)c1ccccc1)C(=O)N[C@@H](CCCCN)C(=O)N[C@H](C(=O)N[C@@H](CCCN=C(N)N)C(N)=O)[C@@H](C)O (Bz-[Nle]KTR-NH2) | > 500
CCCC[C@H](NC(=O)c1ccccc1)C(=O)N[C@@H](CCCCN)C(=O)N[C@H](C(=O)N[C@@H](CCCN=C(N)N)C(=O)O)[C@@H](C)O (Bz-[Nle]KTR-OH) | > 500
CCCC[C@H](NC(=O)c1ccccc1)C(=O)N[C@@H](CCCCN)C(=O)N[C@H](C(=O)N[C@H](C=O)CCCN=C(N)N)[C@@H](C)O (Bz-[Nle]KTR-aldehyde) | > 500
